This note sets out measurements from ChEMBL document CHEMBL1151737, “Development and preclinical studies of broad-spectrum anti-HIV agent (3'R,4'R)-3-cyanomethyl-4-methyl-3',4'-di-O-(S)-camphanoyl-(+)-cis-khellactone (3-cyanomethyl-4-methyl-DCK)” (J Med Chem, 2008).

Molecules are shown by their SMILES. pEC50, pIC50: −log10 of the molar value.

In series [1] the test system is Human immunodeficiency virus 1. In words: Antiviral activity against HIV1 BAL 92US657 isolate of subtype B with R5 tropism in human PBMC cells assessed as inhibition of p24 antigen production after 7 days by ELISA. The conditions noted are these: Human immunodeficiency virus 1, BAL, 168 h.
Series [2] in a line: Selectivity index, ratio of CC50 for human MT2 cells to EC50 for HIV1 3B. The conditions noted are these: read-out: Ratio CC50/EC50. In kind it is toxicity, cell-based.
Series [3] concerns Rattus norvegicus. In words: AUC (0 to t) in Sprague-Dawley rat at 20 mg/kg, intragastric gavage. In kind it is ADME, organism-based, Plasma. Also noted: dose 20 mg/kg, route intragastric. Particulars: in vivo, po. Put shortly: (§1)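 Male Sprague-Dawley rats (180–200 g), n = 3, given 2 mg/kg i.v. or 20 mg/kg i.g. in 10% PEG400. Blood taken at 0–720 min, plasma stored at −20 °C. Plasma extracted by acetonitrile protein precipitation and analysed by LC-MS/MS against 5–5000 ng/mL standards. Non-compartmental analysis; F = dose-normalized oral AUC(0–t)/i.v. AUC(0–t). Mean ± SD.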

Series [4] can be described thus: Selectivity index, ratio of CC50 for human MT4 cells to EC50 for HIV1 Lai. In kind it is toxicity, cell-based. A digest of the protocol: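 Ratio of XTT CC50 (4-day MT-4 exposure) to p24-ELISA EC50 against HIV-1 Lai in MT-4 cells.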
The subject of series [5] is Human immunodeficiency virus 1. The series can be described thus: Antiviral activity against wild type HIV1 3B in human MT2 cells assessed as inhibition of p24 antigen production after 4 days by ELISA. In kind it is functional, organism-based. The conditions noted are these: Human immunodeficiency virus 1, 3B, MT2, 96 h.
The nature of series [6]: Therapeutic index, ratio of IC50 for human H9 cells to EC50 for HIV1 3B. In kind it is cell-based. The conditions noted are these: read-out: Ratio IC50/EC50.
In series [7] the test system is Human immunodeficiency virus 1. In words: Antiviral activity against HIV Lai with X4 tropism infected human MT4 cells assessed as inhibition of p24 antigen production after 4 days by ELISA. In kind it is functional, organism-based. Particulars: Human immunodeficiency virus 1, M:B_Lai, MT4, 96 h. Put shortly:
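1 × 10⁴ MT-4 cells infected with HIV-1 Lai (100 TCID50) in RPMI 1640/10% FBS with graded compound overnight. Medium then replaced with compound-free medium. Supernatant lysed with Triton X-100 on day 4 and p24 measured by sandwich ELISA (A450) against recombinant p24 standard. Triplicate; EC50 by CalcuSyn.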

A further series has as its system PBMC. The series can be described thus: Cytotoxicity against human PBMC after 4 days by XTT assay. In kind it is cell-based. Particulars: 96 h.
For series [8], the system named is Human immunodeficiency virus 1. The series can be described thus: Antiviral activity against HIV1 93BR020 isolate of subtype F with X4R5 tropism in human PBMC cells assessed as inhibition of p24 antigen production after 4 days by ELISA. In kind it is functional, organism-based. Particulars: Human immunodeficiency virus 1, PBMC, 96 h.
In series [9] the test system is Rattus norvegicus. In words: AUC (0 to t) in Sprague-Dawley rat at 2 mg/kg, iv. In kind it is ADME, organism-based, Plasma. Further details: dose 2 mg/kg, route intravenous. The conditions noted are these: in vivo. A digest of the protocol: as §1
The subject of another series is H9. In words: Cytotoxicity against human H9 cells. In kind it is cell-based.
Series [10] deals with Human immunodeficiency virus 1. The series can be described thus: Antiviral activity against HIV1 BAL 93MW959 isolate of subtype C with R5 tropism in human PBMC cells assessed as inhibition of p24 antigen production after 4 days by ELISA. The conditions noted are these: Human immunodeficiency virus 1, BAL, 96 h. In kind it is functional, organism-based.
The test system of series [11] is Human immunodeficiency virus 1. The series can be described thus: Antiviral activity against multidrug-resistant HIV1 with reverse transcriptase clone 7324-1 infected human MT2 cells assessed as inhibition of p24 antigen production after 4 days by ELISA. In kind it is functional, organism-based. The conditions noted are these: Human immunodeficiency virus 1, MT2, 96 h. Put shortly: (§2)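 MT-2 cells (1 × 10⁴) infected with HIV-1 (100 TCID50) in RPMI 1640 + 10% FBS with graded compound concentrations overnight; supernatant then replaced with compound-free medium. Day 4 post-infection supernatant lysed with 5% Triton X-100; p24 quantified by sandwich ELISA (HIVIG capture, anti-p24 mAb, TMB, A450) against recombinant p24 standard. Triplicate; EC50 from % inhibition of p24.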

Series [12] in a line: Volume of distribution in Sprague-Dawley rat at 2 mg/kg, iv. Also noted: dose 2 mg/kg, route intravenous. The conditions noted are these: in vivo. In kind it is ADME, organism-based. Put shortly:
as §1

Series [13] concerns Rattus norvegicus. In words: Volume of distribution in Sprague-Dawley rat at 20 mg/kg, intragastric gavage. In kind it is ADME, organism-based. Also noted: dose 20 mg/kg, route intragastric. Particulars: in vivo, po. Put shortly:
as §1

Series [14] has as its system Human immunodeficiency virus 1. In words: Antiviral activity against HIV1 92UG001 isolate of subtype D with X4R5 tropism in human PBMC cells assessed as inhibition of p24 antigen production after 4 days by ELISA. Particulars: Human immunodeficiency virus 1, PBMC, 96 h. In kind it is functional, organism-based.
For series [15], the system named is Human immunodeficiency virus 1. The series can be described thus: Antiviral activity against HIV1 BAL 93MW959 isolate of subtype C with R5 tropism in human PBMC cells assessed as inhibition of p24 antigen production after 7 days by ELISA. The conditions noted are these: Human immunodeficiency virus 1, BAL, 168 h.
A short description of series [16]: Half life in Sprague-Dawley rat at 2 mg/kg, iv. In kind it is ADME, organism-based. Further details: dose 2 mg/kg, route intravenous. The conditions noted are these: in vivo. Put shortly:
as §1

Series [17] can be described thus: Ratio of EC50 for multidrug-resistant HIV1 with reverse transcriptase 41L, 74V, 184V, 210W, 215Y, ins SS, 98G mutation to EC50 for wild type HIV1 3B. In kind it is functional. A digest of the protocol:
(§3)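 Fold change: EC50 against each multi-RT-resistant strain divided by EC50 against wild-type HIV-1 IIIB, both measured by p24 ELISA in MT-2 cells (4-day infection, triplicate).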

The subject of another series is MT2. In words: Cytotoxicity against human MT2 cells after 4 days by XTT assay. In kind it is cell-based. The conditions noted are these: mt2, 96 h. A digest of the protocol:
(§4)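 Cells (5 × 10⁵/mL) incubated with graded compound at 37 °C for 4 days, then XTT (1 mg/mL) with 0.02 µM PMS added. A450 read after 4 h; CC50 by CalcuSyn. Triplicate.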

Series [18] is described as follows: Clearance in Sprague-Dawley rat at 20 mg/kg, intragastric gavage. In kind it is ADME, organism-based. Also noted: dose 20 mg/kg, route intragastric. The conditions noted are these: in vivo, po. A digest of the protocol:
as §1

The subject of series [19] is Human immunodeficiency virus 1. In words: Antiviral activity against HIV1 BAL RU570 isolate of subtype G with R5 tropism in human PBMC cells assessed as inhibition of p24 antigen production after 4 days by ELISA. In kind it is functional, organism-based. The conditions noted are these: Human immunodeficiency virus 1, BAL, 96 h.
Series [20] deals with Human immunodeficiency virus 1. In words: Antiviral activity against multidrug-resistant HIV1 with reverse transcriptase 41L, 67N, 210W, 215Y, 184V, 103N mutation infected in human MT2 cells assessed as inhibition of p24 antigen production after 4 days by ELISA. In kind it is functional, organism-based. Particulars: Human immunodeficiency virus 1, MT2, 96 h. A digest of the protocol: as §2

Series [21] in a line: Clearance in Sprague-Dawley rat at 2 mg/kg, iv. In kind it is ADME, organism-based. Further details: dose 2 mg/kg, route intravenous. The conditions noted are these: in vivo. Put shortly: as §1
Series [22] concerns Human immunodeficiency virus 1. The series can be described thus: Antiviral activity against multidrug-resistant HIV1 with reverse transcriptase 41L, 74V, 184V, 210W, 215Y, ins SS, 98G mutation infected in human MT2 cells assessed as inhibition of p24 antigen production after 4 days by ELISA. In kind it is functional, organism-based. Particulars: Human immunodeficiency virus 1, MT2, 96 h. Put shortly:
as §2

The next series has as its system MT4. The series can be described thus: Cytotoxicity against human MT4 cells after 4 days by XTT assay. In kind it is cell-based. Particulars: mt4, 96 h. Put shortly: as §4
Series [23] relates to Rattus norvegicus. In words: Bioavailability in Sprague-Dawley rat at 20 mg/kg, intragastric gavage. In kind it is ADME, organism-based. Particulars: in vivo, po. Put shortly: as §1
Series [24] in a line: Ratio of EC50 for multidrug-resistant HIV1 with reverse transcriptase 41 L, 67N, 210W, 215Y, 184V, 103N mutation to EC50 for wild type HIV1 3B. In kind it is functional. Put shortly:
as §3

The test system of series [25] is Human immunodeficiency virus 1. The series can be described thus: Antiviral activity against HIV1 94UG103 isolate of subtype A with X4R5 tropism in human PBMC cells assessed as inhibition of p24 antigen production after 7 days by ELISA. Particulars: Human immunodeficiency virus 1, PBMC, 168 h.
The test system of series [26] is Human immunodeficiency virus 1. The series can be described thus: Antiviral activity against HIV1 3B with X4 tropism infected human MT2 cells assessed as inhibition of p24 antigen production after 4 days by ELISA. In kind it is functional, organism-based. The conditions noted are these: Human immunodeficiency virus 1, 3B, MT2, 96 h. A digest of the protocol:
as §2

Series [27] deals with Rattus norvegicus. The series can be described thus: Half life in Sprague-Dawley rat at 20 mg/kg, intragastric gavage. In kind it is ADME, organism-based. Also noted: dose 20 mg/kg, route intragastric. Particulars: in vivo, po. A digest of the protocol: as §1
Series [28] has as its system Human immunodeficiency virus 1. In words: Antiviral activity against HIV1 3B infected in human H9 lymphocytes. The conditions noted are these: Human immunodeficiency virus 1, 3B. In kind it is functional, organism-based.
Series [29] in a line: Ratio of EC50 for multidrug-resistant HIV1with reverse transcriptase clone 7324-1 to EC50 for wild type HIV1 3B. In kind it is functional. Put shortly:
as §3

The subject of series [30] is Human immunodeficiency virus 1. In words: Antiviral activity against HIV1 BAL BCF02 isolate of group O with R5 tropism in human PBMC cells assessed as inhibition of p24 antigen production after 4 days by ELISA. In kind it is functional, organism-based. Particulars: Human immunodeficiency virus 1, BAL, 96 h.

As to `Cc1c(CC#N)c(=O)oc2c3c(ccc12)OC(C)(C)[C@H](OC(=O)[C@@]12CC[C@](C)(C(=O)O1)C2(C)C)[C@@H]3OC(=O)[C@@]12CC[C@](C)(C(=O)O1)C2(C)C`, the pEC50 was 5.29 in [1]; 6.70 in series [5]; 5.82 in series [7]; 5.66 in [8]; 5.41 in [11]; 6.01 in [14]. Moreover, the pEC50 in series [15] was 6.06; in series [19] it was 5.49; in series [20], 5.74; in series [22] it was 6.37; in series [25] it was 6.08; in series [26], 6.33. The pEC50 in series [28] was 8.62; in series [30], 5.00. Also, the EC90 is 9.22 µM in series [1]; 3.76 µM in series [8]; 3.06 µM in [10]; 5.23 µM in series [14]; 8.93 µM in series [19]; 1.63 µM in series [25]. For the same compound, the EC90 in series [30] is 18.1 µM. In addition, the selectivity ratio in [2] was 86.1; in series [4] it was > 66; in series [6] it was 15400. In addition, the AUC with Rattus norvegicus [3] was 348067.29 µg/L/min; in the series with Rattus norvegicus [9], 195270.08 µg/L/min. The CC50 in the series on PBMC is > 150 µM; in the series on MT2, 40.8 µM; in the series with MT4, > 100 µM. Further, the pIC50 with H9 was < 4.43. In addition, the Vd in series [12] came out at 2.34 L/kg; in the series on Rattus norvegicus [13], 8.19 L/kg. Also, in series [16], the half-life turned out to be 1.62 h. The Ratio EC50 in series [17] turned out to be 2.13; in series [24] it was 8.96; in series [29] it was 14.4. Moreover, in series [18], the apparent clearance (CL/F) stood at 58 mL/min/kg. The compound further showed a clearance in series [21] of 10 mL/min/kg. For the same compound, the F with Rattus norvegicus [23] is listed as 17.8%. Besides, the t1/2 with Rattus norvegicus [27] stood at 2.78 h.

As for `Cc1ccnc2c1NC(=O)c1cccnc1N2C1CC1` [NEVIRAPINE], the pEC50 in series [11], in series [20] and in series [22] was < 4.83 in each case.

Regarding `Cc1cc(=O)oc2c3c(ccc12)OC(C)(C)[C@H](OC(=O)[C@@]12CC[C@](C)(C(=O)O1)C2(C)C)[C@@H]3OC(=O)[C@@]12CC[C@](C)(C(=O)O1)C2(C)C`, the selectivity ratio in series [6] is 15700. In addition, the pIC50 in the series with H9 was 4.63. The pEC50 in series [28] was 8.82.

As for `Cc1c(CO)c(=O)oc2c3c(ccc12)OC(C)(C)[C@H](OC(=O)C12CCC(C)(C(=O)O1)C2(C)C)[C@@H]3OC(=O)C12CCC(C)(C(=O)O1)C2(C)C` (some centres not stated), the selectivity ratio in [6] stood at 6220.
